Measurements reported in ChEMBL document CHEMBL3734675, “Synthesis, antimycobacterial and antibacterial activity of fluoroquinolone derivatives containing an 3-alkoxyimino-4-(cyclopropylanimo)methylpyrrolidine moiety” (2015).

What was measured:
Type in all cases: functional
[1] = test system: Staphylococcus epidermidis; test: Potency index, ratio of ciprofloxacin MIC to compound MIC for methicillin-resistant Staphylococcus epidermidis 14-22
[2] = test system: Staphylococcus epidermidis; test: Potency index, ratio of levofloxacin MIC to compound MIC for methicillin-resistant Staphylococcus epidermidis 14-21
[3] = test system: Staphylococcus epidermidis; test: Potency index, ratio of levofloxacin MIC to compound MIC for methicillin-resistant Staphylococcus epidermidis 14-22
Enterococcus faecalis [4] = test: Potency index, ratio of levofloxacin MIC to compound MIC for Enterococcus faecalis 14-1
Escherichia coli [5] = test: Antibacterial activity against extended-spectrum beta-lactamase producing Escherichia coli 14-1 after 18 to 24 hrs by two-fold serial dilution method
Outline: (§1)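 Twofold serial dilution in agar media against Gram-positive and Gram-negative strains. Plates incubated at 35 °C for 18–24 h. MIC read as the lowest compound concentration giving complete inhibition of bacterial growth.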

Staphylococcus aureus [6] = test: Antibacterial activity against methicillin-sensitive Staphylococcus aureus 14-1 after 18 to 24 hrs by two-fold serial dilution method; outline: as §1
[7] = test system: Staphylococcus epidermidis; test: Potency index, ratio of ciprofloxacin MIC to compound MIC for methicillin-resistant Staphylococcus epidermidis 14-37
Escherichia coli [8] = test: Antibacterial activity against Escherichia coli 14-2 after 18 to 24 hrs by two-fold serial dilution method; outline: as §1
Staphylococcus aureus [9] = test: Potency index, ratio of ciprofloxacin MIC to compound MIC for methicillin-resistant Staphylococcus aureus 14-5
Enterococcus faecium [10] = test: Potency index, ratio of levofloxacin MIC to compound MIC for Enterococcus faecium 14-2
Enterococcus faecium [11] = test: Potency index, ratio of ciprofloxacin MIC to compound MIC for Enterococcus faecium 14-2
Klebsiella pneumoniae [12] = test: Antibacterial activity against extended-spectrum beta-lactamase producing Klebsiella pneumoniae 14-17 after 18 to 24 hrs by two-fold serial dilution method; outline: as §1
Enterococcus faecium [13] = test: Potency index, ratio of ciprofloxacin MIC to compound MIC for Enterococcus faecium 14-5
Klebsiella pneumoniae [14] = test: Antibacterial activity against Klebsiella pneumoniae 14-2 after 18 to 24 hrs by two-fold serial dilution method; outline: as §1
[15] = test system: Mycobacterium tuberculosis; test: Antimycobacterial activity against Mycobacterium tuberculosis H37Rv ATCC 27294 incubated for 7 days by microplate Alamar Blue assay; details: H37Rv ATCC 27294, 168 h
Outline: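 Fluorescence read-out. MIC is the lowest concentration that reduces fluorescence by at least 90% relative to the mean of replicate bacterium-only controls. Isoniazid and rifampicin were included as reference drugs.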

Klebsiella pneumoniae [16] = test: Antibacterial activity against extended-spectrum beta-lactamase producing Klebsiella pneumoniae 14-18 after 18 to 24 hrs by two-fold serial dilution method; outline: as §1
Pseudomonas aeruginosa [17] = test: Antibacterial activity against Pseudomonas aeruginosa 14-15 after 18 to 24 hrs by two-fold serial dilution method; outline: as §1
Enterococcus faecalis [18] = test: Potency index, ratio of ciprofloxacin MIC to compound MIC for Enterococcus faecalis 14-1
Pseudomonas aeruginosa [19] = test: Antibacterial activity against Pseudomonas aeruginosa 14-14 after 18 to 24 hrs by two-fold serial dilution method; outline: as §1
Enterococcus faecalis [20] = test: Antibacterial activity against Enterococcus faecalis 14-2 after 18 to 24 hrs by two-fold serial dilution method; outline: as §1
Escherichia coli [21] = test: Antibacterial activity against Escherichia coli ATCC 25922 after 18 to 24 hrs by two-fold serial dilution method; outline: as §1
[22] = test system: Staphylococcus epidermidis; test: Antibacterial activity against methicillin-sensitive Staphylococcus epidermidis 14-2 after 18 to 24 hrs by two-fold serial dilution method; outline: as §1
Enterococcus faecium [23] = test: Antibacterial activity against Enterococcus faecium 14-2 after 18 to 24 hrs by two-fold serial dilution method; outline: as §1
Pseudomonas aeruginosa [24] = test: Antibacterial activity against Pseudomonas aeruginosa 14-16 after 18 to 24 hrs by two-fold serial dilution method; outline: as §1
Pseudomonas aeruginosa [25] = test: Antibacterial activity against Pseudomonas aeruginosa ATCC 27853 after 18 to 24 hrs by two-fold serial dilution method; outline: as §1
Staphylococcus aureus [26] = test: Antibacterial activity against methicillin-resistant Staphylococcus aureus 14-4 after 18 to 24 hrs by two-fold serial dilution method
Outline: (§2)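 Agar media, standard twofold serial dilution. MIC is the lowest concentration giving complete inhibition of bacterial growth after incubation at 35 °C for 18–24 h. Ciprofloxacin and levofloxacin were run as comparators.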

Klebsiella pneumoniae [27] = test: Antibacterial activity against Klebsiella pneumoniae 14-1 after 18 to 24 hrs by two-fold serial dilution method; outline: as §1
Enterococcus faecalis [28] = test: Potency index, ratio of ciprofloxacin MIC to compound MIC for Enterococcus faecalis 14-2
[29] = test system: Staphylococcus epidermidis; test: Antibacterial activity against methicillin-resistant Staphylococcus epidermidis 14-21 after 18 to 24 hrs by two-fold serial dilution method; outline: as §2
Enterococcus faecium [30] = test: Potency index, ratio of levofloxacin MIC to compound MIC for Enterococcus faecium 14-5
Escherichia coli [31] = test: Antibacterial activity against Escherichia coli 14-1 after 18 to 24 hrs by two-fold serial dilution method; outline: as §1
Staphylococcus aureus [32] = test: Potency index, ratio of levofloxacin MIC to compound MIC for methicillin-resistant Staphylococcus aureus 14-4
Klebsiella pneumoniae [33] = test: Antibacterial activity against Klebsiella pneumoniae 14-3 after 18 to 24 hrs by two-fold serial dilution method; outline: as §1
[34] = test system: Staphylococcus epidermidis; test: Antibacterial activity against methicillin-resistant Staphylococcus epidermidis 14-39 after 18 to 24 hrs by two-fold serial dilution method; outline: as §2
Staphylococcus aureus [35] = test: Potency index, ratio of ciprofloxacin MIC to compound MIC for methicillin-resistant Staphylococcus aureus 14-4
[36] = test system: Staphylococcus epidermidis; test: Antibacterial activity against methicillin-resistant Staphylococcus epidermidis 14-22 after 18 to 24 hrs by two-fold serial dilution method; outline: as §2
[37] = test system: Staphylococcus epidermidis; test: Potency index, ratio of ciprofloxacin MIC to compound MIC for methicillin-resistant Staphylococcus epidermidis 14-21
Staphylococcus aureus [38] = test: Antibacterial activity against methicillin-resistant Staphylococcus aureus 14-5 after 18 to 24 hrs by two-fold serial dilution method; outline: as §2
Enterococcus faecalis [39] = test: Antibacterial activity against Enterococcus faecalis 14-1 after 18 to 24 hrs by two-fold serial dilution method; outline: as §1
[40] = test system: Staphylococcus epidermidis; test: Potency index, ratio of levofloxacin MIC to compound MIC for methicillin-resistant Staphylococcus epidermidis 14-37
Enterococcus faecium [41] = test: Antibacterial activity against Enterococcus faecium 14-5 after 18 to 24 hrs by two-fold serial dilution method; outline: as §1
[42] = test system: Staphylococcus epidermidis; test: Potency index, ratio of levofloxacin MIC to compound MIC for methicillin-resistant Staphylococcus epidermidis 14-39
Enterococcus faecium [43] = test: Antibacterial activity against Enterococcus faecium 14-6 after 18 to 24 hrs by two-fold serial dilution method; outline: as §1
[44] = test system: Staphylococcus epidermidis; test: Potency index, ratio of ciprofloxacin MIC to compound MIC for methicillin-resistant Staphylococcus epidermidis 14-39
[45] = test system: Staphylococcus epidermidis; test: Antibacterial activity against methicillin-resistant Staphylococcus epidermidis 14-37 after 18 to 24 hrs by two-fold serial dilution method; outline: as §2
Streptococcus pneumoniae = test: Antibacterial activity against methicillin-resistant Streptococcus pneumoniae ATCC 19615 after 18 to 24 hrs by two-fold serial dilution method; outline: as §2
Staphylococcus aureus [46] = test: Antibacterial activity against methicillin-sensitive Staphylococcus aureus 14-3 after 18 to 24 hrs by two-fold serial dilution method; outline: as §1
Staphylococcus aureus [47] = test: Antibacterial activity against methicillin-sensitive Staphylococcus aureus 14-4 after 18 to 24 hrs by two-fold serial dilution method; outline: as §1
Escherichia coli [48] = test: Antibacterial activity against extended-spectrum beta-lactamase producing Escherichia coli 14-2 after 18 to 24 hrs by two-fold serial dilution method; outline: as §1
Staphylococcus aureus [49] = test: Antibacterial activity against Staphylococcus aureus CMCC 26003 after 18 to 24 hrs by two-fold serial dilution method; outline: as §1
Klebsiella pneumoniae [50] = test: Antibacterial activity against extended-spectrum beta-lactamase producing Klebsiella pneumoniae 14-19 after 18 to 24 hrs by two-fold serial dilution method; outline: as §1
Staphylococcus aureus [51] = test: Potency index, ratio of levofloxacin MIC to compound MIC for methicillin-resistant Staphylococcus aureus 14-5
Klebsiella pneumoniae [52] = test: Antibacterial activity against Klebsiella pneumoniae 14-4 after 18 to 24 hrs by two-fold serial dilution method; outline: as §1
Enterococcus faecium [53] = test: Potency index, ratio of ciprofloxacin MIC to compound MIC for Enterococcus faecium 14-6
Enterococcus faecium [54] = test: Potency index, ratio of levofloxacin MIC to compound MIC for Enterococcus faecium 14-6
Pseudomonas aeruginosa [55] = test: Antibacterial activity against Pseudomonas aeruginosa 14-9 after 18 to 24 hrs by two-fold serial dilution method; outline: as §1
Enterococcus faecalis [56] = test: Potency index, ratio of levofloxacin MIC to compound MIC for Enterococcus faecalis 14-2

CO/N=C1/CN(c2c(F)cc3c(=O)c(C(=O)O)cn4c3c2OC[C@@H]4C)CC1(C)CNC1CC1 (some centres not stated)
64 µg/mL: MIC (Escherichia coli [8]) | MIC (Escherichia coli [31])
2 µg/mL: MIC (Staphylococcus aureus [6]) | MIC (Escherichia coli [21]) | MIC [34] | MIC [36] | MIC [45]
0.015 µg/mL: MIC (Staphylococcus aureus [46]) | MIC (Staphylococcus aureus [47])
> 128 µg/mL: MIC (Escherichia coli [48]) | MIC (Klebsiella pneumoniae [52])
4 µg/mL: MIC (Escherichia coli [5]) | MIC (Enterococcus faecium [23]) | MIC (Staphylococcus aureus [26]) | MIC [29] | MIC (Staphylococcus aureus [38]) | MIC (Enterococcus faecium [41])
2: Ratio [1] | Ratio [2] | Ratio [3] | Ratio (Enterococcus faecalis [4]) | Ratio [7] | Ratio (Staphylococcus aureus [9]) | Ratio (Enterococcus faecium [10]) | Ratio (Enterococcus faecium [11]) | Ratio (Enterococcus faecium [13]) | Ratio (Enterococcus faecalis [18]) | Ratio (Enterococcus faecalis [28]) | Ratio (Enterococcus faecium [30]) | Ratio (Staphylococcus aureus [32]) | Ratio (Staphylococcus aureus [35]) | Ratio [37] | Ratio [40] | Ratio [42] | Ratio [44] | Ratio (Staphylococcus aureus [51]) | Ratio (Enterococcus faecium [53]) | Ratio (Enterococcus faecium [54]) | Ratio (Enterococcus faecalis [56])
0.64 µg/mL: MIC90 [15]
8 µg/mL: MIC [22] | MIC (Enterococcus faecalis [39]) | MIC (Enterococcus faecium [43]) | MIC (Pseudomonas aeruginosa [55])
16 µg/mL: MIC (Klebsiella pneumoniae [12]) | MIC (Klebsiella pneumoniae [14]) | MIC (Klebsiella pneumoniae [16]) | MIC (Pseudomonas aeruginosa [25]) | MIC (Klebsiella pneumoniae [27])
< 0.008 µg/mL: MIC (Staphylococcus aureus [49])
0.5 µg/mL: MIC (Enterococcus faecalis [20]) | MIC (Streptococcus pneumoniae)
32 µg/mL: MIC (Pseudomonas aeruginosa [17]) | MIC (Pseudomonas aeruginosa [19]) | MIC (Pseudomonas aeruginosa [24]) | MIC (Klebsiella pneumoniae [50])
128 µg/mL: MIC (Klebsiella pneumoniae [33])
